Source: ChEMBL document CHEMBL4004839, “Targeting Bacillosamine Biosynthesis in Bacterial Pathogens: Development of Inhibitors to a Bacterial Amino-Sugar Acetyltransferase from Campylobacter jejuni” (J Med Chem, 2017)
The source made the active and inactive calls. The rule behind the calls is not given here.

Assays:
[1] = target: T1, UDP-N-acetylbacillosamine N-acetyltransferase (Campylobacter jejuni subsp. jejuni serotype O:2 (strain ATCC 700819 /NCTC 11168), UniProt Q0P9D1); assay: Inhibition of Campylobacter jejuni NCTC 11168 PglD acetyltransferase expressed in Escherichia coli BL-21(DE3) strain (Stratagene) assessed as release of CoASH preincubated for 45 mins followed by addition of AcCoA and UDP-4-aminosugar measured after 30 mins by fragment-based high-throughput screening analysis
T1 sequence (Q0P9D1 whole entry): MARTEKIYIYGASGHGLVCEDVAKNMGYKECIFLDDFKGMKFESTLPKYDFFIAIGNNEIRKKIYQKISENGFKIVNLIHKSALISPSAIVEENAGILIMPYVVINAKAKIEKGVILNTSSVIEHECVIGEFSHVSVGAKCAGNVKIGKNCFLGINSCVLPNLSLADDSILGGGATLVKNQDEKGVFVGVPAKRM
In short: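 End-point screen with compounds at 10 μM final. Started with 100 μM UDP-4-aminosugar, quenched at 30 min with 2 mM DTNB, 1 mM EDTA, 20% 1-propanol (final). Developed 5 min, read at 405 nm.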

[2] = target: T1, UDP-N-acetylbacillosamine N-acetyltransferase; assay: Inhibition of Campylobacter jejuni NCTC 11168 PglD acetyltransferase expressed in Escherichia coli BL-21(DE3) strain (Stratagene) assessed as release of CoASH preincubated for 30 mins followed by addition of 300 uM AcCoA and 500 uM UDP-4-aminosugar as substrate by Ellman's method
In short: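 Continuous DTNB read-out of CoASH release. Inhibitor (DMSO stock) preincubated 30 min at RT with PglD in 50 mM HEPES pH 7.8, 1 mM MgCl2, 0.05 mg/mL BSA, 0.001% Triton X-100. […] Initial rates over 5 min at RT, A412. IC50 derived.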

[3] = target: T2, UDP-N-acetylbacillosamine N-acetyltransferase (Campylobacter jejuni subsp. jejuni serotype O:2 (strain ATCC 700819 /NCTC 11168)) (UniProt Q0P9D1); assay: Binding affinity to Campylobacter jejuni NCTC 11168 PglD acetyltransferase expressed in Escherichia coli BL-21(DE3) strain (Stratagene) assessed as change in melting temperature at 100 uM by Sypro orange dye-based differential scanning fluorimetry
T2 sequence (whole entry): T1 sequence (Q0P9D1 whole entry)

[4] = target: T1, UDP-N-acetylbacillosamine N-acetyltransferase; assay: Competitive inhibition of Campylobacter jejuni NCTC 11168 PglD acetyltransferase expressed in Escherichia coli BL-21(DE3) strain (Stratagene) assessed as release of CoASH preincubated for 30 mins followed by addition of UDP-4-aminosugar and 2 fold excess AcCoA as substrate by Ellman's method
In short: (§1)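 Same continuous DTNB-coupled PglD assay: 30 min RT inhibitor–enzyme preincubation, 3 nM PglD, HEPES pH 7.8 buffer, A412 initial rates over 5 min. IC50 determined while raising one substrate above standard (300 μM AcCoA, 500 μM UDP-4-amino-sugar): AcCoA raised 2- or 5-fold, or UDP-4-amino-sugar raised to higher levels.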

[5] = target: T2, UDP-N-acetylbacillosamine N-acetyltransferase (Campylobacter jejuni subsp. jejuni serotype O:2 (strain ATCC 700819 /NCTC 11168)); assay: Competitive inhibition of Campylobacter jejuni NCTC 11168 PglD acetyltransferase expressed in Escherichia coli BL-21(DE3) strain (Stratagene) assessed as release of CoASH preincubated for 30 mins followed by addition of AcCoA and higher levels of UDP-4-aminosugar as substrate by Ellman's method; in short: as §1
[6] = target: T1, UDP-N-acetylbacillosamine N-acetyltransferase; assay: Competitive inhibition of Campylobacter jejuni NCTC 11168 PglD acetyltransferase expressed in Escherichia coli BL-21(DE3) strain (Stratagene) assessed as release of CoASH preincubated for 30 mins followed by addition of UDP-4-aminosugar and 5 fold excess AcCoA as substrate by Ellman's method; in short: as §1
[7] = target: T2, UDP-N-acetylbacillosamine N-acetyltransferase (Campylobacter jejuni subsp. jejuni serotype O:2 (strain ATCC 700819 /NCTC 11168)); assay: Effect on quaternary structure of Campylobacter jejuni NCTC 11168 PglD acetyltransferase expressed in Escherichia coli BL-21(DE3) strain (Stratagene) assessed as hydrodynamic radius of apo PgID at 250 uM by dynamic light scattering method (reference value: 34 Angstrom)
In short: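 DLS on 25 μM PglD with or without 250 μM inhibitor in 50 mM HEPES 7.5, 100 mM NaCl, 3% DMSO final. Scattering measured at 90° with 685 nm laser. Radius and polydispersity index derived with a Rayleigh scattering model.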

[8] = target: T2, UDP-N-acetylbacillosamine N-acetyltransferase (Campylobacter jejuni subsp. jejuni serotype O:2 (strain ATCC 700819 /NCTC 11168)); assay: Effect on quaternary structure of Campylobacter jejuni NCTC 11168 PglD acetyltransferase expressed in Escherichia coli BL-21(DE3) strain (Stratagene) assessed as polydispersity index of PgID at 250 uM by dynamic light scattering method (reference value: 31%)
In short: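 Recombinant C. jejuni PglD (His8-TEV construct, tag removed, Ni-NTA then size-exclusion purified) at 25 μM, with or without 250 μM inhibitor, in 50 mM HEPES 7.5, 100 mM NaCl, 3% DMSO final. Scattering measured at 90° with 685 nm laser; analysed with Rayleigh scattering model to give radius and polydispersity index.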

SMILES | IC50 [2] | ΔTm [3] | further results
Cc1c(C(=O)O)sc2nc(C(C)C)[nH]c(=O)c12 | – | – | IC50 [1]: 122 µM
Cc1c(C(=O)O)sc2nc(CCc3ccccc3)nc(NC3Cc4ccccc4C3)c12 | 1 µM | – | –
Cc1c(C(=O)O)sc2nc(CCc3ccccc3)nc(NCCc3ccccn3)c12 | 0.42 µM | 12.5 °C | –
Cc1c(C(=O)O)sc2nc(CCc3ccccc3)nc(NCCN)c12 | 1.6 µM | 3.6 °C | –
CNc1nc(CCc2ccc3c(c2)OCO3)nc2sc(C(=O)O)c(C)c12 | 1.8 µM | 7.4 °C | –
COc1ccc(CCNc2nc(CCc3ccccc3)nc3sc(C(=O)O)c(C)c23)cc1 | 0.54 µM | – | –
CNc1nc(CCc2cccc(OC)c2)nc2sc(C(=O)O)c(C)c12 | 1.1 µM | 8.4 °C | –
CO[C@@H](CNc1nc(C[C@H](C)c2ccccc2)nc2sc(C(=O)O)c(C)c12)c1ccccc1 | 2 µM | 9.4 °C | –
CO[C@@H](CNc1nc(C[C@@H](C)c2ccccc2)nc2sc(C(=O)O)c(C)c12)c1ccccc1 | 0.87 µM | – | –
Cc1c(C(=O)O)sc2nc(CCc3ccccc3)nc(NCCc3ccc4c(c3)OCO4)c12 | 0.59 µM | 11.5 °C | –
CNc1nc(CCc2cccc(OC)c2)nc2cc(C(=O)O)sc12 | 1.4 µM | 5.9 °C | –
COc1cccc(CCNc2nc(CCc3ccccc3)nc3sc(C(=O)O)c(C)c23)c1 | 0.45 µM | – | –
Cc1c(C(=O)O)sc2nc(CCc3ccccc3)nc(NCCc3ccncc3)c12 | 0.39 µM | 12 °C | –
Cc1cccc(CCNc2nc(CCc3ccccc3)nc3sc(C(=O)O)c(C)c23)c1 | 0.42 µM | – | –
Cc1c(C(=O)O)sc2nc[nH]c(=O)c12 | – | – | IC50 [1]: 860 µM
CC(=O)Nc1ccc(CCc2nc(NCCN)c3c(C)c(C(=O)O)sc3n2)cc1 | 1.4 µM | 5.3 °C | –
CNc1nc(CCc2cccc(Cl)c2)nc2sc(C(=O)O)c(C)c12 | 2.1 µM | 9.4 °C | –
CNc1nc(CCc2ccccc2)nc2sc(C(=O)O)c(C)c12 | 2.2 µM | 7.4 °C | –
Cc1c(C(=O)O)sc2nc(CCc3ccccc3)nc(NCCc3cccc(F)c3)c12 | 0.39 µM | – | –
CNc1nc(CCc2ccccc2)nc2cc(C(=O)O)sc12 | 3.9 µM | 4.8 °C | –
CNc1nc(CCCCc2ccccc2)nc2sc(C(=O)O)c(C)c12 | 4.1 µM | 7.4 °C | –

SMILES | IC50 [2] | ΔTm [3] | further results
CO[C@H](CNc1nc(C[C@@H](C)c2ccccc2)nc2sc(C(=O)O)c(C)c12)c1ccccc1 | 0.42 µM | 9.9 °C | –
CNc1nc(CCc2cccc(F)c2)nc2sc(C(=O)O)c(C)c12 | 2.3 µM | 8.9 °C | –
COc1ccccc1CCNc1nc(CCc2ccccc2)nc2sc(C(=O)O)c(C)c12 | 0.48 µM | 13.7 °C | –
Cc1c(C(=O)O)sc2nc(CCc3ccccc3)nc(NCCc3ccccc3F)c12 | 0.48 µM | 13.2 °C | –
O=C(O)c1cc(-c2ccco2)[nH]n1 | – | – | IC50 [1]: 8400 µM
Cc1ccccc1CCNc1nc(CCc2ccccc2)nc2sc(C(=O)O)c(C)c12 | 0.25 µM | 14.3 °C | –
Cc1c(C(=O)O)sc2nc(CCc3ccccc3)nc(NCc3ccccc3)c12 | 4.5 µM | – | –
Cc1c(C(=O)O)sc2nc(/C=C/c3ccc4[nH]ccc4c3)[nH]c(=O)c12 | – | – | IC50 [1]: 1 µM
Cc1c(C(=O)O)sc2nc(CCc3ccccc3)nc(NCCc3ccc(F)cc3)c12 | 0.42 µM | – | –
CO[C@H](CNc1nc(C[C@H](C)c2ccccc2)nc2sc(C(=O)O)c(C)c12)c1ccccc1 | 1.1 µM | 10.4 °C | –
CC(=O)Nc1ccc(CCc2nc(NCCc3ccccn3)c3c(C)c(C(=O)O)sc3n2)cc1 | 0.28 µM | 11.5 °C | –
CNc1nc(CCc2ccccc2NC(C)=O)nc2sc(C(=O)O)c(C)c12 | 9 µM | – | –
Cc1c(C(=O)O)sc2nc(CCc3ccccc3)nc(NCCc3cccnc3)c12 | 0.34 µM | 12 °C | –
Cc1ccc(CCNc2nc(CCc3ccccc3)nc3sc(C(=O)O)c(C)c23)cc1 | 0.72 µM | – | –
Cc1c(C(=O)O)sc2nc(CCc3ccccc3)nc(NCCc3ccccc3)c12 | 1.4 µM | 13.2 °C | –
CNc1nc(CCc2ccc(NC(C)=O)cc2)nc2sc(C(=O)O)c(C)c12 | 2.4 µM | – | –
COc1cc(CCNc2nc(CCc3ccccc3)nc3sc(C(=O)O)c(C)c23)cc(OC)c1 | 0.37 µM | – | IC50 [4]: 0.63 µM; inhibition [5]: Active; IC50 [6]: 1.4 µM
CNc1nc(CCc2cccc(NC(C)=O)c2)nc2sc(C(=O)O)c(C)c12 | 3.5 µM | – | –
CO[C@H](CNc1nc(CCc2ccc(NC(C)=O)cc2)nc2sc(C(=O)O)c(C)c12)c1ccccc1 | 0.27 µM | 12.5 °C | Activity [7]: 36 Angstrom; Activity [8]: 24%
CNc1nc(CCc2cccc(C(F)(F)F)c2)nc2sc(C(=O)O)c(C)c12 | 4.6 µM | 7.4 °C | –
CNc1nc(CCCc2ccccc2)nc2sc(C(=O)O)c(C)c12 | 4.4 µM | 7.9 °C | –
